Usually IC50 stands for the midpoint of a concentration-inhibition curve.

Data set [1] deals with Phosphatidylinositol 4,5-bisphosphate 3-kinase catalytic subunit alpha isoform (Homo sapiens, UniProt P42336). Kind of data set: Inhibition of recombinant human PI3Kalpha using PIP2 as substrate incubated for 1 hr by kinase-glo assay. (In general: In Kinase-Glo more light means more ATP remaining.)
Data set [2] is filed under the species Homo sapiens. Kind of data set: Selectivity ratio, ratio of IC50 for recombinant human PI3Kalpha to recombinant human His-tagged PIK3CD/PIK3R1 expressed in baculovirus expression system.
For data set [3], the target named is Protein deacetylase HDAC6 (Homo sapiens, UniProt Q9UBN7). Kind of data set: Inhibition of HDAC6 (unknown origin) using Ac-peptide as substrate preincubated for 15 mins followed by substrate addition and measured after 1 hr.
Protein deacetylase HDAC6, sequence (Q9UBN7 whole entry): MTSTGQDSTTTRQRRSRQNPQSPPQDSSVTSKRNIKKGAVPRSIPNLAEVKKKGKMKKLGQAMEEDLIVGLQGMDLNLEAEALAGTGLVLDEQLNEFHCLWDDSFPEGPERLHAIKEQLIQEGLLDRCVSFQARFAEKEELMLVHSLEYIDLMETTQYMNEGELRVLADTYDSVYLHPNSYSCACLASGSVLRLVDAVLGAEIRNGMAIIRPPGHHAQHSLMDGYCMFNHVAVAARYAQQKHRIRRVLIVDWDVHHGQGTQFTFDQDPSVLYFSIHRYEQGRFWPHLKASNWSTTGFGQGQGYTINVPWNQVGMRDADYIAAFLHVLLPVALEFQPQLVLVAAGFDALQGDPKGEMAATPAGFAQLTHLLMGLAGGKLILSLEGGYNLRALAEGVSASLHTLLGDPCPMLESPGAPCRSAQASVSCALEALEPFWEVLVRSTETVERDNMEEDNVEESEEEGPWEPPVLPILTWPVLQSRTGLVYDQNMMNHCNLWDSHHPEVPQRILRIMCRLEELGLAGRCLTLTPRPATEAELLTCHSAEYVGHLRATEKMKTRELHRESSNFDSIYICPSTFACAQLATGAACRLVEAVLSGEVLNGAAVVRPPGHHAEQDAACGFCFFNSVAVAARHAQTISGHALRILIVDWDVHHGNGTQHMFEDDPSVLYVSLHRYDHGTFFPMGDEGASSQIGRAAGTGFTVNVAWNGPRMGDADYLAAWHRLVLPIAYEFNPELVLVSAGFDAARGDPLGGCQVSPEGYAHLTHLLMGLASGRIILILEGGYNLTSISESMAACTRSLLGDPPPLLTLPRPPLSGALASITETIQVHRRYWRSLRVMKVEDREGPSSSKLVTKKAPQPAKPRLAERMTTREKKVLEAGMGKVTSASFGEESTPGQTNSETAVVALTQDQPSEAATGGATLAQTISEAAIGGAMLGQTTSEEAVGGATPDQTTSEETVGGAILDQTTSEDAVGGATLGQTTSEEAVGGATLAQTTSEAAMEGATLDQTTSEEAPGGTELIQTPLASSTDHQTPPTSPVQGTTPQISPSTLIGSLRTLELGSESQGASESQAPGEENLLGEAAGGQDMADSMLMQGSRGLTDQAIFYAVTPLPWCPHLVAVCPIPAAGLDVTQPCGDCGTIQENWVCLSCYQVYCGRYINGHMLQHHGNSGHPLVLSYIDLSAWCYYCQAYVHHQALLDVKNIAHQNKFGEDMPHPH
A further data set deals with Histone deacetylase 1 (Homo sapiens, UniProt Q13547). In words: Inhibition of recombinant C-terminal His/FLAG-tagged HDAC1 (unknown origin) expressed in baculovirus infected Sf9 insect cells using Ac-peptide as substrate preincubated for 15 mins followed by substrate addition and measured after 1 hr.
Histone deacetylase 1, sequence (Q13547 whole entry): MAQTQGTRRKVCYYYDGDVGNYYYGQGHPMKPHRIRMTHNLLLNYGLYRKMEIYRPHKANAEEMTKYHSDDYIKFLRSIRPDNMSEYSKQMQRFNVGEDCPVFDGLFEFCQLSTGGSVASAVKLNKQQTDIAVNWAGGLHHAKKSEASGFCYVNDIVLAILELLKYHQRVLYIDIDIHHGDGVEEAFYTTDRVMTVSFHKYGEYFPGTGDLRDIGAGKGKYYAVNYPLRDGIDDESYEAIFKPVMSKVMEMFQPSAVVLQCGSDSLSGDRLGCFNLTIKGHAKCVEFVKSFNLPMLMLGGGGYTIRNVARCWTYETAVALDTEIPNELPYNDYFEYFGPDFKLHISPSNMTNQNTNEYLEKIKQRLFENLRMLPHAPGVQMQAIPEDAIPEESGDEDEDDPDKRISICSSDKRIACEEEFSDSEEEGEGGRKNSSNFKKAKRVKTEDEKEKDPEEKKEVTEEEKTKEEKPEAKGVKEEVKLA
The species entered for data set [4] is Homo sapiens. Kind of data set: Inhibition of PI3K in human HCT116 cells assessed as reduction in AKT phosphorylation at S473 residue at 0.02 to 0.5 uM after 16 hrs by Western blot analysis. It is filed as cell-based. In outline: (§1)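 Immunoblot of HCT116 lysates (RIPA). 40 μg protein per lane on 10−12% SDS-PAGE, transferred to nitrocellulose, blocked 0.5 h in 5% milk/TBST. Primary antibodies 1:1000 overnight at 4 °C, secondary 1:1000 for 1 h, bands visualized by enhanced ECL.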
Background: In western blotting, separated proteins are transferred to a membrane and probed.

For data set [5], the species on record is Homo sapiens. Kind of data set: Inhibition of HDAC/PI3K in human HCT116 cells assessed as increase in cleaved caspase-3 level at 0.02 to 0.5 uM after 16 hrs by Western blot analysis. It is filed as cell-based. In outline:
as §1

Data set [6] can be described thus: Drug level in tumor of human HCT116 cells xenografted in athymic nude BALB/c mouse at 150 mpk, po by LC/MS/MS analysis. The conditions noted are these: in vivo, 150 mg/kg. It is filed as ADME, organism-based, Neoplasm. The procedure, abridged:
(§2)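 HCT116 xenografted nude mice given daily oral doses; tumor tissue sampled 1 h after final dose and compound level measured (ng/g).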

Data set [7] has as its target Phosphatidylinositol 4,5-bisphosphate 3-kinase catalytic subunit gamma isoform (Homo sapiens, UniProt P48736). Kind of data set: Binding affinity to wild-type human partial length PIK3CG (S144 to A1102 residues) expressed in mammalian expression system assessed as residual binding level at 1 uM by Kinomescan method relative to control. The procedure, abridged:
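Kinomescan binding screen at 1 μM across 97 kinases.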

For data set [8], the system named is Mus musculus. Kind of data set: In vivo inhibition of HDAC in tumor of human HGC27 cells xenografted in athymic nude BALB/c mouse assessed as increase in acetylated histone-H3 expression by DAB staining based immunohistochemistry method. It counts as functional, organism-based. The procedure, abridged: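 HGC-27 xenograft tumors from treated and vehicle mice immunostained for Ki67, Ac-H3 and p-AKT(S473) (200×); integrated optical density analysed; mean ± SEM, n = 5−7, one-way ANOVA versus vehicle.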

Data set [9] in a line: Drug level in BALB/c mouse plasma xenografted with human HGC27 cells at 200 mg/kg, po measured 0.5 hrs post last dose. It counts as ADME, organism-based. In outline: (§3)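 HGC-27 xenografted nude mice dosed po (0.5% cmc/Tween 80) or ip (saline); at end of treatment, 0.5 h after final dose, plasma and tumor tissue collected and compound concentration measured (ng/mL plasma, ng/g tumor).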

Data set [10] can be described thus: Drug level in BALB/c mouse plasma xenografted with human HGC27 cells at 100 mg/kg, po measured 0.5 hrs post last dose. It counts as ADME, organism-based. In outline:
as §3
(Xenograft models place foreign cells or tissue in a host animal.)

In data set [11] the test system is HCT-116. In words: Antitumor activity against human HCT116 cells xenografted in athymic nude BALB/c mouse assessed as tumor growth inhibition at 150 mpk, po measured 2 times every week relative to control. It counts as functional. Conditions: HCT-116, po, read-out: TGI. The procedure, abridged: (§4)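 Female BALB/c-nu/nu mice, 6–8 weeks, given 2 × 10^6 HCT116 cells in 0.2 mL saline s.c. right flank; randomized at 100–200 mm3. Daily oral dosing in 0.5% cmc with Tween 80; vehicle controls.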

Data set [12] is described as follows: Terminal half life in ICR mouse at 3 mg/kg, iv measured after 0.033 to 24 hrs by LC/MS/MS analysis. It counts as ADME, organism-based. Conditions: in vivo, read-out: beta t1/2 (converted). In outline:
(§5)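 Male-unspecified ICR mice, 3 per group iv (3 mg/kg in 10% DMSO/saline) and 5 per group po (30 mg/kg in 0.5% cmc/0.3% Tween 80). Blood sampled 0.033 (iv) or 0.083 (po) to 24 h. Plasma extracted with acetonitrile, analysed by LC/MS/MS; noncompartmental analysis.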

Data set [13] can be described thus: Drug level in tumor of human HCT116 cells xenografted in athymic nude BALB/c mouse at 100 mpk, po by LC/MS/MS analysis. It is filed as ADME, organism-based, Neoplasm. Conditions: in vivo, 100 mg/kg. In outline:
as §2

Data set [14] relates to Mus musculus. In words: In vivo inhibition of PI3K/HDAC in tumor of human HCT116 cells xenografted in athymic nude BALB/c mouse assessed as reduction in phosphorylated Ki67 expression by DAB staining based immunohistochemistry method. It is filed as functional, organism-based. The procedure, abridged: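 HCT116 xenograft tumors from treated and vehicle mice stained immunohistochemically for Ki67, acetyl-H3 and p-AKT(S473) (200×); integrated optical density quantified; mean ± SEM, n = 5−7, one-way ANOVA versus vehicle.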

The species named for data set [15] is Homo sapiens. Kind of data set: Inhibition of PI3K in human HCT116 cells assessed as reduction in AKT phosphorylation at S473 residue at 0.5 to 5 uM after 16 hrs by Western blot analysis. It counts as cell-based. The procedure, abridged:
as §1

Data set [16] is filed under the species Homo sapiens. Kind of data set: Inhibition of HDAC/PI3K in human HCT116 cells assessed as increase in cleaved caspase-3 level at 0.5 to 5 uM after 16 hrs by Western blot analysis. It counts as cell-based. The procedure, abridged: as §1
Data set [17] can be described thus: Terminal half life in ICR mouse at 30 mg/kg, po measured after 0.083 to 24 hrs by LC/MS/MS analysis. It counts as ADME, organism-based. Conditions: in vivo, read-out: beta t1/2 (converted). In outline: as §5
A short description of data set [18]: Half life in mouse liver microsomes preincubated for 5 mins followed by NADPH addition by LC/MS analysis. It counts as ADME, Microsome. The procedure, abridged:
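Mouse liver microsomes (0.5 mg/mL protein) with compound preincubated 5 min at 37 °C, started with NADPH; quenched with acetonitrile at time points; LC/MS. T1/2 = 0.693/K from ln(concentration) vs time; Clint scaled with factor 3937.5.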

The test system of data set [19] is HCT-116. Kind of data set: Antitumor activity against human HCT116 cells xenografted in po dosed athymic nude BALB/c mouse assessed as tumor growth inhibition measured 2 times every week. It counts as functional, organism-based. The procedure, abridged:
as §4

For another data set, the system named is HGC-27. In words: Antitumor activity against human HGC27 cells xenografted in athymic nude BALB/c mouse assessed as tumor growth inhibition at 30 mpk, ip measured 2 times every week. It counts as functional. The conditions noted are these: HGC-27, ip, read-out: TGI. In outline:
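HGC-27 xenograft: 2 × 10^6 cells in 0.2 mL saline s.c. right flank of female BALB/c-nu/nu mice (6–8 weeks); randomized at 100–200 mm3. Oral dosing in 0.5% cmc with Tween 80, intraperitoneal in saline; vehicle given orally daily.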

Data set [20] can be described thus: Drug level in tumor of human HGC27 cells xenografted in BALB/c mouse at 200 mg/kg, po measured 0.5 hrs post last dose. It counts as ADME, organism-based, Neoplasm. The conditions noted are these: read-out: Drug uptake. The procedure, abridged:
as §3

A short description of data set [21]: Toxicity in athymic nude BALB/c mouse xenografted with human HGC27 cells assessed as reduction in body weight at 30 mpk, ip measured 2 times every week relative to control. It is filed as organism-based. Also on record: scale not given: the % may be the effect or the level left. The conditions noted are these: in vivo, 30 mg/kg.
The nature of data set [22]: Toxicity in athymic nude BALB/c mouse xenografted with human HCT116 cells assessed as reduction in body weight at 100 to 150 mpk, po measured 2 times every week. It is filed as organism-based. The conditions noted are these: in vivo.

Active and inactive are the calls of the source. No cut-off for these calls is given here.

Phosphatidylinositol 4,5-bisphosphate 3-kinase catalytic subunit gamma isoform, sequence (P48736 whole entry, looked up, the tested form may be a part, canonical isoform): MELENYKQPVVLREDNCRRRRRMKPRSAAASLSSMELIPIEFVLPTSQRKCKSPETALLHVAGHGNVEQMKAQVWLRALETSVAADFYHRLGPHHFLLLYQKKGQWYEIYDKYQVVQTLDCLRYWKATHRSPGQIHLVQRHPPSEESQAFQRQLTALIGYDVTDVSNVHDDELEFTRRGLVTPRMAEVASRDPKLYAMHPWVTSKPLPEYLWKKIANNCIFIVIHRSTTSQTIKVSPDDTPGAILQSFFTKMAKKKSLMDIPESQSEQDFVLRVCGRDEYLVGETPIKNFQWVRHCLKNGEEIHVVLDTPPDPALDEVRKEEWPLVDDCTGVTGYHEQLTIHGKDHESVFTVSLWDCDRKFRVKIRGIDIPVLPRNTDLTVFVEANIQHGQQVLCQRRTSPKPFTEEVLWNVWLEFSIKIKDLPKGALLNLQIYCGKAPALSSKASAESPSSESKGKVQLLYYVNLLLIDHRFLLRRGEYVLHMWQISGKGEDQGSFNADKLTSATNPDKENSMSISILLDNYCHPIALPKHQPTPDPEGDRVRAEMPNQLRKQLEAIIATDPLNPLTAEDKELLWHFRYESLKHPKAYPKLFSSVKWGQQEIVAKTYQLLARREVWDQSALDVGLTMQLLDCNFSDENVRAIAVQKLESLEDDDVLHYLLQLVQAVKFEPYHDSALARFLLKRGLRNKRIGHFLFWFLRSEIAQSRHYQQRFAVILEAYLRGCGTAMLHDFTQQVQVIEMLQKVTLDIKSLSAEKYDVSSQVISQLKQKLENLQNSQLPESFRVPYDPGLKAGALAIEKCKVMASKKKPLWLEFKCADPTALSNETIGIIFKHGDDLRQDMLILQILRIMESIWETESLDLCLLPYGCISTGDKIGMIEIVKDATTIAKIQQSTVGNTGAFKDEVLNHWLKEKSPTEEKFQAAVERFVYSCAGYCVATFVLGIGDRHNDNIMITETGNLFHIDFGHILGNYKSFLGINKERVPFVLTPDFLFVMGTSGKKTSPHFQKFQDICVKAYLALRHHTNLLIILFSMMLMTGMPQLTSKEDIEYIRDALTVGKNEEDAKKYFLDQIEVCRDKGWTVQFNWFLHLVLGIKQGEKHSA
Phosphatidylinositol 4,5-bisphosphate 3-kinase catalytic subunit alpha isoform, sequence (P42336 whole entry, canonical isoform): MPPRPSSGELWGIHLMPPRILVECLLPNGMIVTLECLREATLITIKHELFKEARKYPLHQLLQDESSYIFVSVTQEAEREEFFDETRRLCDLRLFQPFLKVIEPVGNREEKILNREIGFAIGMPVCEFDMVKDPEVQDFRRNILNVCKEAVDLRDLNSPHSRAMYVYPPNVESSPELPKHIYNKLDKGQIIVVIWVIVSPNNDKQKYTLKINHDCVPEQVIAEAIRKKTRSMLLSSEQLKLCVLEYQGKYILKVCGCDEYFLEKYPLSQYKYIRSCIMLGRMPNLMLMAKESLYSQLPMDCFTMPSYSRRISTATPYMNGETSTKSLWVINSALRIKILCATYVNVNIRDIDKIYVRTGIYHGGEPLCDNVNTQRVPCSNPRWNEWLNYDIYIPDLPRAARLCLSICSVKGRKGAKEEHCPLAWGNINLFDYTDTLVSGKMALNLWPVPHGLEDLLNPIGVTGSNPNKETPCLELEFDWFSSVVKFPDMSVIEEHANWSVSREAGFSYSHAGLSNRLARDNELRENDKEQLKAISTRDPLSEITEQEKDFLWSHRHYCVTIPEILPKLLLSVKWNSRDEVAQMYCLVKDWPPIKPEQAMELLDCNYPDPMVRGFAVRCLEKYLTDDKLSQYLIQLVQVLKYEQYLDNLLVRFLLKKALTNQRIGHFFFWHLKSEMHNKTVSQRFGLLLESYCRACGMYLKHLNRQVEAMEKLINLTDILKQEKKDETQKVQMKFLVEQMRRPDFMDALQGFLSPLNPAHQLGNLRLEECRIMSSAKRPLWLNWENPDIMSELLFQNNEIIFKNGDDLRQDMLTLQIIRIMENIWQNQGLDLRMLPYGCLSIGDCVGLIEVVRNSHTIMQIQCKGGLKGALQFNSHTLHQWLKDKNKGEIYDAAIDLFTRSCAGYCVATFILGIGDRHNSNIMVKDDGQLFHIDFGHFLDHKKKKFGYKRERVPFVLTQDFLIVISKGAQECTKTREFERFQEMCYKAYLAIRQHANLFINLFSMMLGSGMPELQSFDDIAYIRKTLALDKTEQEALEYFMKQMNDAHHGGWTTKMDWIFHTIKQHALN

Take `COc1ccc(-c2cc(OCCN(C)c3ncc(C(=O)NO)cn3)c3ncnc(C)c3c2)cn1`: the IC50 in data set [1] was found to be 226 nM; in [3] it was 17 nM; at Histone deacetylase 1 it was 1.3 nM. Also, the Ratio IC50 in the data set listed under Homo sapiens [2] is over 5. In addition, the inhibition entry in the data set listed under Homo sapiens [4] and in the data set filed under Homo sapiens [5] was “Active” each time.
On to `COc1ncc(-c2cc(OCCCCCCC(=O)NO)c3ncnc(C)c3c2)cc1F`, for which the Drug uptake in [6] turned out to be 74.8 ng/g; in data set [13] it was 72.7 ng/g. Besides, the Activity in [7] is 1.4%; with HCT-116 [19], “Dose-dependent effect”; in data set [21] it was 20%; in [22] it was “Toxic”. For the same compound, the inhibition result in the data set with Mus musculus [8], in the data set filed under Homo sapiens [15] and in the data set filed under Homo sapiens [16] was “Active” in each case. Further, the concentration at 0.5 h came to 232 ng/mL in [9], 179 ng/mL in data set [10] and 105 ng/g in [20]. Besides, in the data set with HCT-116 [11], the inhibition in vivo at 150 mg/kg worked out at 45.8%. Also, the half-life was 19.8 min in data set [12], 124 min in [17] and 24.6 min in [18]. Also, the inhibition result in the data set with Mus musculus [14] was “Dose-dependent effect”. Also, the inhibition in vivo at 30 mg/kg in the data set with HGC-27 is 62.6%.
